Source: publication PMC8882712 (Cell chemical biology, 2021)

Assays:
[1] = test system: EOL-1, RS4;11 and MM1.S cells; test: Cell growth inhibition assay; type: cell-based, human; settings: for EC50: Homo sapiens, 192 h, read-out: EC50 (growth inhibition)
Outline: (§1)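 Cells were kept in RPMI 1640 with 10% FBS and 1% penicillin/streptomycin. 0.5 million cells per well were seeded in triplicate and treated with various final compound concentrations, with compound-containing medium renewed every two days. Cultures were diluted to stay below 1×10^6/mL and counted automatically every two days. EC50 came from nonlinear regression over at least three experiments, given as mean ± SD.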

EOL-1 and MM1.S cells [2] = test: Colony formation assay; type: cell-based, human; settings: 2.5 μM
Outline: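 20,000 cells per well were plated in triplicate. Medium containing compound or vehicle was replaced every four days. After 4 weeks, wells were stained with 100 μg/mL iodonitrotetrazolium chloride, and colonies were counted after overnight incubation.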

cancer cells = settings: ref Bottcher et al., 2019; cited from earlier work
NSD3S = biological target: T1, NSD3S (Homo sapiens, UniProt Q9BZ95); test: Immunoblotting for NSD3S in 293FT cells; type: cell-based; settings: 48-hour treatment; for NSD3 degradation (immunoblot): 293FT cells, indicated concentrations
T1 sequence (Q9BZ95 1-645 isoform Q9BZ95-3): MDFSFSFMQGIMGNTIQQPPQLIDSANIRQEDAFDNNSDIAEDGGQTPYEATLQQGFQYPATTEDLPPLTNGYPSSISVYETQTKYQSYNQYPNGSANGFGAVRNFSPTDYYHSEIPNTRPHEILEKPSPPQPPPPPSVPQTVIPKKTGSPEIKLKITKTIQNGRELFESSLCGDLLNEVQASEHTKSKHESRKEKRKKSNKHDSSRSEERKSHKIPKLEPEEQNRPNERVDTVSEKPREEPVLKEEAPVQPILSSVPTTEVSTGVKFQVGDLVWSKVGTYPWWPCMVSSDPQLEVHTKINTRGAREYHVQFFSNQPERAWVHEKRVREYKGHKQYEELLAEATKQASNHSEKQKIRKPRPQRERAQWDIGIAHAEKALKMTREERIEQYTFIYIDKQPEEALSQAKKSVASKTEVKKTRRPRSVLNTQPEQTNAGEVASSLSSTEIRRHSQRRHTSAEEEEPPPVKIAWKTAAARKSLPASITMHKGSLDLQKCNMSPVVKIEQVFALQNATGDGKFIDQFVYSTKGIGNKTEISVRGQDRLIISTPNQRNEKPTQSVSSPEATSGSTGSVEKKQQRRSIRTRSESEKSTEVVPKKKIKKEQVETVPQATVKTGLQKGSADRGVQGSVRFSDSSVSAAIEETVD
Outline: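 293FT cells were grown in DMEM with 10% FBS and 1% penicillin/streptomycin. NSD3 was detected by western blot with rabbit anti-NSD3 antibody, using rabbit anti-GAPDH as loading control and HRP-linked secondary antibodies.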

K562 cells = test: Cell growth inhibition assay in K562 cells; type: cell-based, human; settings: 2.5 μM, ten days
Outline: as §1

NSD3 [3] = biological target: T2, NSD3 (Homo sapiens, UniProt Q9BZ95); test: Ubiquitination assay of Flag-tagged NSD3S in 293FT cells; type: cell-based; settings: 293FT cells expressing Flag-tagged NSD3S, 48-hour treatment
T2 sequence (Q9BZ95 1-645 isoform Q9BZ95-3): T1 sequence (Q9BZ95 1-645 isoform Q9BZ95-3)

cMyc [4] = test: Immunoblotting for cMyc protein levels; type: cell-based, human
Outline: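 cMyc was detected by western blot with rabbit anti-cMyc antibody, using rabbit anti-GAPDH as loading control. VHL status was checked with mouse anti-VHL. VHL was knocked out by CRISPR/Cas9 and compared with WT cells. EOL-1 and MM1.S cells were grown in RPMI 1640 and 293FT cells in DMEM, each with 10% FBS and 1% penicillin/streptomycin.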

EOL-1 cells = test: Mass spectrometry-based global proteomic profiling; type: cell-based, human; settings: 2.5 μM, 30 hours, more than 5,000 proteins detected
EOL-1 and MM1.S cells [5] = test: Apoptosis induction; type: cell-based, human; settings: 2.5 μM, four-day treatment
Outline: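 EOL-1 and MM1.S cells were grown in RPMI 1640 with 10% FBS and 1% penicillin/streptomycin. Lines were authenticated by genetic fingerprinting and screened monthly for mycoplasma. Apoptosis was assessed by western blot with rabbit anti-cleaved caspase-3 and anti-cleaved caspase-7 antibodies, detected with an HRP-linked anti-rabbit IgG secondary.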

[6] = test system: CBLB, IFITM1, SELL and MAP7; test: RT-qPCR and western blots of NSD3-upregulated gene targets; type: cell-based, human; settings: EOL-1 or MM1.S cells, 2.5 μM, 48 hours, compared to BI-9321 and MS9715N
Outline: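 For mRNA, RT-qPCR relative expression was calculated by the 2−ΔΔCT method and normalized to the mean of beta-actin. For protein, western blots used rabbit anti-CBLB and rabbit anti-IFITM1 antibodies with rabbit anti-GAPDH as loading control. Cells were grown in RPMI 1640 with 10% FBS.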

NSD3 [7] = biological target: T2, NSD3; test: Immunoblotting for NSD3 degradation in hematological cancer cells; type: cell-based
cMyc [8] = test: cMyc ubiquitination assay in EOL-1 cells; type: cell-based, human; settings: 2.5 μM, 48-hour treatment
Outline: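 Lysates were heat-denatured 5 min at 95°C, diluted with EBC, sonicated and cleared. Immunoprecipitation with antibody ran overnight at 4°C, then protein A/G magnetic beads for 3 h at 4°C. Blots were probed with mouse anti-ubiquitin.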

NSD3 PWWP1 domain = biological target: T3, NSD3 PWWP1 domain (Homo sapiens, UniProt Q9BZ95); test: Isothermal titration calorimetry; type: binding
T3 sequence (Q9BZ95 247-402): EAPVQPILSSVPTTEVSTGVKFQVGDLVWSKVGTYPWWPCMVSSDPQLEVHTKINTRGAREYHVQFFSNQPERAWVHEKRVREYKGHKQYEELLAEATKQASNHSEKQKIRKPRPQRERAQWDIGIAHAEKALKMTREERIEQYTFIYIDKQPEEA

Cc1cc(CN)cc(C)c1-c1ncn(C)c1-c1ccnc2cc(F)ccc12 [BI-9321, reference compound]
EC50 [1]: > 10 µM | colony-forming capabilities (EOL-1 and MM1.S cells [2]): little or no effect | killing of cancer cells (cancer cells): does not lead to effective killing of cancer cells

Cc1cc(CNCCCC(=O)NCCOCCOCCNc2cccc3c2C(=O)N(C2CCC(=O)NC2=O)C3=O)cc(C)c1-c1ncn(C)c1-c1ccnc2cc(F)ccc12 (stereo not drawn) [Compound 1, N-(2-(2-(2-((2-(2,6-dioxopiperidin-3-yl)-1,3-dioxoisoindolin-4-yl)amino)ethoxy)ethoxy)ethyl)-4-((4-(5-(7-fluoroquinolin-4-yl)-1-methyl-1H-imidazol-4-yl)-3,5-dimethylbenzyl)amino) butanamide]
NSD3 degradation (immunoblot) (NSD3S): failed to degrade NSD3

Cc1cc(CNCCCC(=O)NCCCCCNc2cccc3c2C(=O)N(C2CCC(=O)NC2=O)C3=O)cc(C)c1-c1ncn(C)c1-c1ccnc2cc(F)ccc12 (stereo not drawn) [Compound 2, N-(5-((2-(2,6-dioxopiperidin-3-yl)-1,3-dioxoisoindolin-4-yl)amino)pentyl)-4-((4-(5-(7-fluoroquinolin-4-yl)-1-methyl-1H-imidazol-4-yl)-3,5-dimethylbenzyl)amino)butanamide]
NSD3 degradation (immunoblot) (NSD3S): failed to degrade NSD3

Cc1cc(CNCCCC(=O)NCCCCCCCCC(=O)N[C@H](C(=O)N2C[C@H](O)C[C@H]2C(=O)NCc2ccc(-c3scnc3C)cc2)C(C)(C)C)cc(C)c1-c1ncn(C)c1-c1ccnc2cc(F)ccc12 [Compound 5, (2S,4R)-1-((S)-2-(9-(4-((4-(5-(7-fluoroquinolin-4-yl)-1-methyl-1H-imidazol-4-yl)-3,5-dimethylbenzyl)amino)butanamido)nonanamido)-3,3-dimethylbutanoyl)-4-hydroxy-N-(4-(4-methylthiazol-5-yl)benzyl)pyrrolidine-2-carboxamide]
NSD3 degradation (immunoblot) (NSD3S): clearly induced NSD3 degradation at 10–40 μM

Cc1cc(CNCCCC(=O)NCCCCNC(=O)C[C@H](NC(=O)[C@@H]2C[C@@H](O)CN2C(=O)[C@@H](NC(=O)C2(F)CC2)C(C)(C)C)c2ccc(-c3scnc3C)cc2)cc(C)c1-c1ncn(C)c1-c1ccnc2cc(F)ccc12 [Compound 6, (2S,4R)-1-((S)-2-(1-fluorocyclopropane-1-carboxamido)-3,3-dimethylbutanoyl)-N-((S)-3-((4-(4-((4-(5-(7-fluoroquinolin-4-yl)-1-methyl-1H-imidazol-4-yl)-3,5-dimethylbenzyl)amino)butanamido)butyl)amino)-1-(4-(4-methylthiazol-5-yl)phenyl)-3-oxopropyl)-4-hydroxypyrrolidine-2-carboxamide]
NSD3 degradation (immunoblot) (NSD3S): did not lead to effective degradation of NSD3

Cc1cc(CNCCCC(=O)NCCCCCCCCC(=O)N[C@H](C(=O)N2C[C@H](O)C[C@H]2C(=O)N[C@@H](C)c2ccc(-c3scnc3C)cc2)C(C)(C)C)cc(C)c1-c1ncn(C)c1-c1ccnc2cc(F)ccc12 [MS9715, (2S,4R)-1-((S)-2-(9-(4-((4-(5-(7-fluoroquinolin-4-yl)-1-methyl-1H-imidazol-4-yl)-3,5-dimethylbenzyl)amino)butanamido)nonanamido)-3,3-dimethylbutanoyl)-4-hydroxy-N-((S)-1-(4-(4-methylthiazol-5-yl)phenyl)ethyl)pyrrolidine-2-carboxamide]
growth inhibitory activity (K562 cells): little growth inhibitory effect | ubiquitination of cellular NSD3 (NSD3 [3]): induced ubiquitination of cellular NSD3 in a concentration-dependent manner | growth inhibitory activity ([1]; 2.5 μM, ten days, EOL-1, MM1.S and RS4;11 cells): effectively inhibited the growth | EC50 [1]: 2 to 4 µM | colony-forming capabilities (EOL-1 and MM1.S cells [2]): drastically decreased colony-forming capabilities | NSD3 degradation in VHL knockout cells (NSD3S; 293FT cells with CRISPR/Cas9-mediated KO of VHL vs WT): abrogated the MS9715-mediated NSD3 degradation | protein levels of cMyc (cMyc [4]; EOL-1 and MM1.S cells, 2.5 μM, 48 hours): significant decrease in the protein levels of cMyc | cMyc depletion in VHL-deficient cells (cMyc [4]; VHL-deficient EOL-1 and 293FT cells relative to WT, 48-hour treatment): almost completely diminished | proteome-wide selectivity (significantly downregulated proteins) (EOL-1 cells): NSD3 was the only protein showing significant downregulation | induction of apoptosis (EOL-1 and MM1.S cells [5]): induced a prominent increase of apoptosis | suppression of expression of CBLB, IFITM1, SELL and MAP7 [6]: superior effect | concentration-dependent depletion of cellular NSD3S (NSD3 [7]; EOL-1, MM1.S and MOLM13 cells, 48-hour treatment): concentration-dependent depletion of cellular NSD3S | depletion of NSD3S and NSD3L isoforms (NSD3 [7]; EOL-1 and MM1.S cells): led to depletion of both NSD3S and NSD3L isoforms | time-dependent NSD3S degradation (NSD3 [7]; EOL-1 and MM1.S cells, 2.5 μM): significant degradation occurring at as early as 24 hours | Dmax (NSD3 [7]; MOLM-13, read-out: maximum degradation (Dmax)): > 80% | DC50 (NSD3 [7]; read-out: half-maximal degradation concentration (DC50), MOLM13 cells, 48-hour treatment, mean ± SD from three independent experiments): 4.9 ± 0.4 µM | ubiquitination of cellular cMyc (cMyc [8]): significantly enhanced

Cc1cc(CNCCCC(=O)NCCCCCCCCC(=O)N[C@H](C(=O)N2C[C@@H](O)C[C@@H]2C(=O)N[C@@H](C)c2ccc(-c3scnc3C)cc2)C(C)(C)C)cc(C)c1-c1ncn(C)c1-c1ccnc2cc(F)ccc12 [MS9715N, (2R,4S)-1-((S)-2-(9-(4-((4-(5-(7-fluoroquinolin-4-yl)-1-methyl-1H-imidazol-4-yl)-3,5-dimethylbenzyl)amino)butanamido)nonanamido)-3,3-dimethylbutanoyl)-4-hydroxy-N-((S)-1-(4-(4-methylthiazol-5-yl)phenyl)ethyl)pyrrolidine-2-carboxamide]
EC50 [1]: > 10 µM | colony-forming capabilities (EOL-1 and MM1.S cells [2]): little or no effect | Kd (NSD3 PWWP1 domain): 1.62 ± 0.33 µM
